# Laboratory results: ChEMBL document CHEMBL1255358, “Relation between genetic markers of drug resistance and susceptibility profile of clinical Neisseria gonorrhoeae strains” (2008)
# How the values were obtained:
# Format in all cases: functional
# Neisseria gonorrhoeae [1] = experiment: Antimicrobial activity against Neisseria gonorrhoeae obtained from patient with uncomplicated gonorrhea assessed as incidence of resistant isolates by agar dilution method
# Outline: (§1)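 Clinical isolates shipped frozen on dry ice to a central lab, recovered from cryobeads onto GC agar and subcultured once. MICs were determined by agar dilution on GC agar supplemented with PolyViteX, with strain ATCC 49226 as control. Isolates were classed susceptible, intermediate or resistant by current CLSI criteria. Genotypes were assigned by PCR, and by minisequencing with MALDI-TOF mass spectrometry.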
# Neisseria gonorrhoeae [2] = experiment: Antimicrobial activity against Neisseria gonorrhoeae obtained from patient with uncomplicated gonorrhea assessed as incidence of susceptible isolates by agar dilution method
# Outline: (§2)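 Agar dilution MICs on GC agar supplemented with PolyViteX, tested against penicillin, tetracycline and fluoroquinolones. Clinical isolates were shipped frozen on dry ice to a central laboratory, recovered from cryobeads on GC agar plates and subcultured once before testing. Strain ATCC 49226 served as the control. Isolates were classed susceptible, intermediate or resistant using current CLSI interpretive criteria.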
# Neisseria gonorrhoeae [3] = experiment: Antimicrobial activity against Neisseria gonorrhoeae obtained from patient with uncomplicated gonorrhea assessed as percentage intermediate isolates by agar dilution method; outline: as §2
# Neisseria gonorrhoeae [4] = experiment: Antimicrobial activity against Neisseria gonorrhoeae obtained from patient with uncomplicated gonorrhea expressing penA mutant gene assessed as percentage intermediate isolates by agar dilution method; outline: as §1
# Neisseria gonorrhoeae [5] = experiment: Antimicrobial activity against Neisseria gonorrhoeae obtained from patient with uncomplicated gonorrhea expressing penA mutant gene assessed as incidence of resistant isolates by agar dilution method; outline: as §1
# Neisseria gonorrhoeae [6] = experiment: Antimicrobial activity against Neisseria gonorrhoeae obtained from patient with uncomplicated gonorrhea expressing mtrR mutant gene assessed as incidence of resistant isolates by agar dilution method; outline: as §1
# Neisseria gonorrhoeae [7] = experiment: Antimicrobial activity against Neisseria gonorrhoeae obtained from patient with uncomplicated gonorrhea expressing penB mutant gene assessed as incidence of resistant isolates by agar dilution method; outline: as §1
# Neisseria gonorrhoeae [8] = experiment: Antimicrobial activity against Neisseria gonorrhoeae obtained from patient with uncomplicated gonorrhea expressing penA and penB mutant gene assessed as incidence of resistant isolates by agar dilution method; outline: as §1
# Neisseria gonorrhoeae [9] = experiment: Antimicrobial activity against Neisseria gonorrhoeae obtained from patient with uncomplicated gonorrhea expressing penA and mtrR mutant gene assessed as incidence of resistant isolates by agar dilution method; outline: as §1
# Neisseria gonorrhoeae [10] = experiment: Antimicrobial activity against Neisseria gonorrhoeae obtained from patient with uncomplicated gonorrhea expressing penA, penB and mtrR mutant gene assessed as incidence of resistant isolates by agar dilution method; outline: as §1
# Neisseria gonorrhoeae [11] = experiment: Antimicrobial activity against Neisseria gonorrhoeae obtained from patient with uncomplicated gonorrhea expressing penA and ponA mutant gene assessed as incidence of resistant isolates by agar dilution method; outline: as §1
# Neisseria gonorrhoeae [12] = experiment: Antimicrobial activity against Neisseria gonorrhoeae obtained from patient with uncomplicated gonorrhea expressing penA, ponA and mtrR mutant gene assessed as incidence of resistant isolates by agar dilution method; outline: as §1
# Neisseria gonorrhoeae [13] = experiment: Antimicrobial activity against Neisseria gonorrhoeae obtained from patient with uncomplicated gonorrhea expressing penA, penB and ponA mutant gene assessed as incidence of resistant isolates by agar dilution method; outline: as §1
# Neisseria gonorrhoeae [14] = experiment: Antimicrobial activity against Neisseria gonorrhoeae obtained from patient with uncomplicated gonorrhea expressing penA, penB, ponA and mtrR mutant gene assessed as incidence of resistant isolates by agar dilution method; outline: as §1
# Neisseria gonorrhoeae [15] = experiment: Antimicrobial activity against Neisseria gonorrhoeae obtained from patient with uncomplicated gonorrhea expressing beta-lactamase TEM-1 mutant gene assessed as incidence of resistant isolates by agar dilution method; outline: as §1
# Neisseria gonorrhoeae [16] = experiment: Antimicrobial activity against Neisseria gonorrhoeae obtained from patient with uncomplicated gonorrhea expressing penA mutant gene assessed as incidence of susceptible isolates by agar dilution method; outline: as §1
# Neisseria gonorrhoeae [17] = experiment: Antimicrobial activity against Neisseria gonorrhoeae obtained from patient with uncomplicated gonorrhea expressing mtrR mutant gene assessed as incidence of susceptible isolates by agar dilution method; outline: as §1
# Neisseria gonorrhoeae [18] = experiment: Antimicrobial activity against Neisseria gonorrhoeae obtained from patient with uncomplicated gonorrhea expressing penB mutant gene assessed as incidence of susceptible isolates by agar dilution method
# Outline: (§3)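 Clinical N. gonorrhoeae isolates were shipped frozen on dry ice and recovered from cryobeads on GC agar. They were subcultured once and then tested by agar dilution on GC agar with PolyViteX supplement, with ATCC 49226 as the control strain. Susceptible, intermediate or resistant status was set by CLSI criteria. Genotype came from PCR for blaTEM-1/tet(M) and from primer-extension minisequencing with MALDI-TOF detection of SNPs.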
# Neisseria gonorrhoeae [19] = experiment: Antimicrobial activity against Neisseria gonorrhoeae obtained from patient with uncomplicated gonorrhea expressing penA and penB mutant gene assessed as incidence of susceptible isolates by agar dilution method; outline: as §1
# Neisseria gonorrhoeae [20] = experiment: Antimicrobial activity against Neisseria gonorrhoeae obtained from patient with uncomplicated gonorrhea expressing penA and mtrR mutant gene assessed as incidence of susceptible isolates by agar dilution method; outline: as §1
# Neisseria gonorrhoeae [21] = experiment: Antimicrobial activity against Neisseria gonorrhoeae obtained from patient with uncomplicated gonorrhea expressing penA, penB and mtrR mutant gene assessed as incidence of susceptible isolates by agar dilution method; outline: as §1
# Neisseria gonorrhoeae [22] = experiment: Antimicrobial activity against Neisseria gonorrhoeae obtained from patient with uncomplicated gonorrhea expressing penA and ponA mutant gene assessed as incidence of susceptible isolates by agar dilution method; outline: as §1
# Neisseria gonorrhoeae [23] = experiment: Antimicrobial activity against Neisseria gonorrhoeae obtained from patient with uncomplicated gonorrhea expressing penA, ponA and mtrR mutant gene assessed as incidence of susceptible isolates by agar dilution method; outline: as §1
# Neisseria gonorrhoeae [24] = experiment: Antimicrobial activity against Neisseria gonorrhoeae obtained from patient with uncomplicated gonorrhea expressing penA, penB and ponA mutant gene assessed as incidence of susceptible isolates by agar dilution method; outline: as §1
# Neisseria gonorrhoeae [25] = experiment: Antimicrobial activity against Neisseria gonorrhoeae obtained from patient with uncomplicated gonorrhea expressing penA, penB, ponA and mtrR mutant gene assessed as incidence of susceptible isolates by agar dilution method; outline: as §1
# Neisseria gonorrhoeae [26] = experiment: Antimicrobial activity against Neisseria gonorrhoeae obtained from patient with uncomplicated gonorrhea expressing beta-lactamase TEM-1 mutant gene assessed as incidence of susceptible isolates by agar dilution method; outline: as §1
# Neisseria gonorrhoeae [27] = experiment: Antimicrobial activity against Neisseria gonorrhoeae obtained from patient with uncomplicated gonorrhea expressing mtrR mutant gene assessed as percentage intermediate isolates by agar dilution method; outline: as §1
# Neisseria gonorrhoeae [28] = experiment: Antimicrobial activity against Neisseria gonorrhoeae obtained from patient with uncomplicated gonorrhea expressing penB mutant gene assessed as percentage intermediate isolates by agar dilution method; outline: as §3
# Neisseria gonorrhoeae [29] = experiment: Antimicrobial activity against Neisseria gonorrhoeae obtained from patient with uncomplicated gonorrhea expressing penA and penB mutant gene assessed as percentage intermediate isolates by agar dilution method; outline: as §1
# Neisseria gonorrhoeae [30] = experiment: Antimicrobial activity against Neisseria gonorrhoeae obtained from patient with uncomplicated gonorrhea expressing penA and mtrR mutant gene assessed as percentage intermediate isolates by agar dilution method; outline: as §1
# Neisseria gonorrhoeae [31] = experiment: Antimicrobial activity against Neisseria gonorrhoeae obtained from patient with uncomplicated gonorrhea expressing penA, penB and mtrR mutant gene assessed as percentage intermediate isolates by agar dilution method; outline: as §1
# Neisseria gonorrhoeae [32] = experiment: Antimicrobial activity against Neisseria gonorrhoeae obtained from patient with uncomplicated gonorrhea expressing penA and ponA mutant gene assessed as percentage intermediate isolates by agar dilution method; outline: as §1
# Neisseria gonorrhoeae [33] = experiment: Antimicrobial activity against Neisseria gonorrhoeae obtained from patient with uncomplicated gonorrhea expressing penA, ponA and mtrR mutant gene assessed as percentage intermediate isolates by agar dilution method; outline: as §1
# Neisseria gonorrhoeae [34] = experiment: Antimicrobial activity against Neisseria gonorrhoeae obtained from patient with uncomplicated gonorrhea expressing penA, penB and ponA mutant gene assessed as percentage intermediate isolates by agar dilution method; outline: as §1
# Neisseria gonorrhoeae [35] = experiment: Antimicrobial activity against Neisseria gonorrhoeae obtained from patient with uncomplicated gonorrhea expressing penA, penB, ponA and mtrR mutant gene assessed as percentage intermediate isolates by agar dilution method; outline: as §1
# Neisseria gonorrhoeae [36] = experiment: Antimicrobial activity against Neisseria gonorrhoeae obtained from patient with uncomplicated gonorrhea expressing beta-lactamase TEM-1 mutant gene assessed as percentage intermediate isolates by agar dilution method; outline: as §1
# Neisseria gonorrhoeae [37] = experiment: Antimicrobial activity against Neisseria gonorrhoeae obtained from patient with uncomplicated gonorrhea expressing rpsJ and penB mutant gene assessed as percentage intermediate isolates by agar dilution method; outline: as §3
# Neisseria gonorrhoeae [38] = experiment: Antimicrobial activity against Neisseria gonorrhoeae obtained from patient with uncomplicated gonorrhea expressing rpsJ, penB and mtrR mutant gene assessed as percentage intermediate isolates by agar dilution method; outline: as §3
# Neisseria gonorrhoeae [39] = experiment: Antimicrobial activity against Neisseria gonorrhoeae obtained from patient with uncomplicated gonorrhea expressing tetM mutant gene in combination with variants of other gene loci assessed as percentage intermediate isolates by agar dilution method; outline: as §3
# Neisseria gonorrhoeae [40] = experiment: Antimicrobial activity against Neisseria gonorrhoeae obtained from patient with uncomplicated gonorrhea expressing rpsJ mutant gene assessed as incidence of resistant isolates by agar dilution method; outline: as §3
# Neisseria gonorrhoeae [41] = experiment: Antimicrobial activity against Neisseria gonorrhoeae obtained from patient with uncomplicated gonorrhea expressing rpsJ and mtrR mutant gene assessed as incidence of resistant isolates by agar dilution method; outline: as §3
# Neisseria gonorrhoeae [42] = experiment: Antimicrobial activity against Neisseria gonorrhoeae obtained from patient with uncomplicated gonorrhea expressing rpsJ and penB mutant gene assessed as incidence of resistant isolates by agar dilution method; outline: as §3
# Neisseria gonorrhoeae [43] = experiment: Antimicrobial activity against Neisseria gonorrhoeae obtained from patient with uncomplicated gonorrhea expressing rpsJ, penB and mtrR mutant gene assessed as incidence of resistant isolates by agar dilution method; outline: as §3
# Neisseria gonorrhoeae [44] = experiment: Antimicrobial activity against Neisseria gonorrhoeae obtained from patient with uncomplicated gonorrhea expressing tetM mutant gene in combination with variants of other gene loci assessed as incidence of resistant isolates by agar dilution method; outline: as §3
# Neisseria gonorrhoeae [45] = experiment: Antimicrobial activity against Neisseria gonorrhoeae obtained from patient with uncomplicated gonorrhea expressing rpsJ mutant gene assessed as incidence of susceptible isolates by agar dilution method; outline: as §3
# Neisseria gonorrhoeae [46] = experiment: Antimicrobial activity against Neisseria gonorrhoeae obtained from patient with uncomplicated gonorrhea expressing rpsJ and mtrR mutant gene assessed as incidence of susceptible isolates by agar dilution method; outline: as §3
# Neisseria gonorrhoeae [47] = experiment: Antimicrobial activity against Neisseria gonorrhoeae obtained from patient with uncomplicated gonorrhea expressing rpsJ and penB mutant gene assessed as incidence of susceptible isolates by agar dilution method; outline: as §3
# Neisseria gonorrhoeae [48] = experiment: Antimicrobial activity against Neisseria gonorrhoeae obtained from patient with uncomplicated gonorrhea expressing rpsJ, penB and mtrR mutant gene assessed as incidence of susceptible isolates by agar dilution method; outline: as §3
# Neisseria gonorrhoeae [49] = experiment: Antimicrobial activity against Neisseria gonorrhoeae obtained from patient with uncomplicated gonorrhea expressing tetM mutant gene in combination with variants of other gene loci assessed as incidence of susceptible isolates by agar dilution method; outline: as §3
# Neisseria gonorrhoeae [50] = experiment: Antimicrobial activity against Neisseria gonorrhoeae obtained from patient with uncomplicated gonorrhea expressing rpsJ mutant gene assessed as percentage intermediate isolates by agar dilution method; outline: as §3
# Neisseria gonorrhoeae [51] = experiment: Antimicrobial activity against Neisseria gonorrhoeae obtained from patient with uncomplicated gonorrhea expressing rpsJ and mtrR mutant gene assessed as percentage intermediate isolates by agar dilution method; outline: as §3
structure (smiles),measurement,setting,value
O=C(O)c1cn(C2CC2)c2cc(N3CCNCC3)c(F)cc2c1=O [CIPROFLOXACIN],Activity,Neisseria gonorrhoeae [1],0%
same,Activity,Neisseria gonorrhoeae [2],99.3%
same,Activity,Neisseria gonorrhoeae [3],0.7%
same,Activity,Neisseria gonorrhoeae [4],0%
CC1(C)S[C@@H]2[C@H](NC(=O)Cc3ccccc3)C(=O)N2[C@H]1C(=O)O [PENICILLIN G],Activity,Neisseria gonorrhoeae [1],0%
same,Activity,Neisseria gonorrhoeae [5],3.9%
same,Activity,Neisseria gonorrhoeae [6],0%
same,Activity,Neisseria gonorrhoeae [7],0%
same,Activity,Neisseria gonorrhoeae [8],0%
same,Activity,Neisseria gonorrhoeae [9],6.7%
same,Activity,Neisseria gonorrhoeae [10],0%
same,Activity,Neisseria gonorrhoeae [11],5.1%
same,Activity,Neisseria gonorrhoeae [12],8%
same,Activity,Neisseria gonorrhoeae [13],9.2%
same,Activity,Neisseria gonorrhoeae [14],17.3%
same,Activity,Neisseria gonorrhoeae [15],83.3%
same,Activity,Neisseria gonorrhoeae [2],90.7%
same,Activity,Neisseria gonorrhoeae [16],49%
same,Activity,Neisseria gonorrhoeae [17],100%
same,Activity,Neisseria gonorrhoeae [18],100%
same,Activity,Neisseria gonorrhoeae [19],28.6%
same,Activity,Neisseria gonorrhoeae [20],33.3%
same,Activity,Neisseria gonorrhoeae [21],50%
same,Activity,Neisseria gonorrhoeae [22],15.4%
same,Activity,Neisseria gonorrhoeae [23],9.7%
same,Activity,Neisseria gonorrhoeae [24],7.9%
same,Activity,Neisseria gonorrhoeae [25],11.3%
same,Activity,Neisseria gonorrhoeae [26],0%
same,Activity,Neisseria gonorrhoeae [3],9.3%
same,Activity,Neisseria gonorrhoeae [4],47.1%
same,Activity,Neisseria gonorrhoeae [27],0%
same,Activity,Neisseria gonorrhoeae [28],0%
same,Activity,Neisseria gonorrhoeae [29],71.4%
same,Activity,Neisseria gonorrhoeae [30],60%
same,Activity,Neisseria gonorrhoeae [31],50%
same,Activity,Neisseria gonorrhoeae [32],79.5%
same,Activity,Neisseria gonorrhoeae [33],82.3%
same,Activity,Neisseria gonorrhoeae [34],82.8%
same,Activity,Neisseria gonorrhoeae [35],71.4%
same,Activity,Neisseria gonorrhoeae [36],16.7%
CN(C)[C@@H]1C(O)=C(C(N)=O)C(=O)[C@@]2(O)C(O)=C3C(=O)c4c(O)cccc4[C@@](C)(O)[C@H]3C[C@@H]12 [TETRACYCLINE],Activity,Neisseria gonorrhoeae [37],25.3%
same,Activity,Neisseria gonorrhoeae [38],23%
same,Activity,Neisseria gonorrhoeae [39],0%
same,Activity,Neisseria gonorrhoeae [1],0%
same,Activity,Neisseria gonorrhoeae [6],0%
same,Activity,Neisseria gonorrhoeae [40],18.7%
same,Activity,Neisseria gonorrhoeae [41],46.2%
same,Activity,Neisseria gonorrhoeae [42],54%
same,Activity,Neisseria gonorrhoeae [43],56.1%
same,Activity,Neisseria gonorrhoeae [44],100%
same,Activity,Neisseria gonorrhoeae [2],83.5%
same,Activity,Neisseria gonorrhoeae [17],100%
same,Activity,Neisseria gonorrhoeae [45],30.5%
same,Activity,Neisseria gonorrhoeae [46],26.9%
same,Activity,Neisseria gonorrhoeae [47],20.7%
same,Activity,Neisseria gonorrhoeae [48],20.9%
same,Activity,Neisseria gonorrhoeae [49],0%
same,Activity,Neisseria gonorrhoeae [3],16.5%
same,Activity,Neisseria gonorrhoeae [4],0%
same,Activity,Neisseria gonorrhoeae [27],0%
same,Activity,Neisseria gonorrhoeae [50],50.8%
same,Activity,Neisseria gonorrhoeae [51],26.9%
